In ChEMBL document CHEMBL2401648, “3-Aryl-3-arylmethoxyazetidines. A new class of high affinity ligands for monoamine transporters” (Bioorg Med Chem Lett, 2013):

Legend:
Format in all cases: tissue-based
Rattus norvegicus = species: Rattus norvegicus; assay: Selectivity ratio of Ki for DAT in Sprague-Dawley rat brain homogenate to Ki for SERT in Sprague-Dawley rat brain homogenate
Method in brief: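 Ratio of DAT Ki to SERT Ki. DAT Ki came from [3H]WIN 35,428 displacement and SERT Ki from [3H]citalopram displacement, both in rat brain tissue. Each Ki is the mean ± SEM of three experiments run in triplicate.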

[1] = biological target: Sodium-dependent serotonin transporter (Rattus norvegicus, UniProt P31652); assay: Displacement of [3H]Citalopram from SERT in Sprague-Dawley rat brain homogenate after 60 mins by scintillation counting analysis
Method in brief: (§1)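 Competitive binding in rat brain tissue: [3H]citalopram displaced from SERT, [3H]WIN 35,428 displaced from DAT. Ki values are the mean ± SEM of three experiments run in triplicate. Compounds tested mainly as hydrochloride salts, some as oxalate salts.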

[2] = biological target: Sodium-dependent dopamine transporter (Rattus norvegicus, UniProt P23977); assay: Displacement of [3H]WIN 35,428 from DAT in Sprague-Dawley rat brain homogenate preincubated for 5 mins prior to radioligand addition measured after 1 hr by scintillation counting analysis; method in brief: as §1
Sodium-dependent dopamine transporter, sequence (P23977 whole entry): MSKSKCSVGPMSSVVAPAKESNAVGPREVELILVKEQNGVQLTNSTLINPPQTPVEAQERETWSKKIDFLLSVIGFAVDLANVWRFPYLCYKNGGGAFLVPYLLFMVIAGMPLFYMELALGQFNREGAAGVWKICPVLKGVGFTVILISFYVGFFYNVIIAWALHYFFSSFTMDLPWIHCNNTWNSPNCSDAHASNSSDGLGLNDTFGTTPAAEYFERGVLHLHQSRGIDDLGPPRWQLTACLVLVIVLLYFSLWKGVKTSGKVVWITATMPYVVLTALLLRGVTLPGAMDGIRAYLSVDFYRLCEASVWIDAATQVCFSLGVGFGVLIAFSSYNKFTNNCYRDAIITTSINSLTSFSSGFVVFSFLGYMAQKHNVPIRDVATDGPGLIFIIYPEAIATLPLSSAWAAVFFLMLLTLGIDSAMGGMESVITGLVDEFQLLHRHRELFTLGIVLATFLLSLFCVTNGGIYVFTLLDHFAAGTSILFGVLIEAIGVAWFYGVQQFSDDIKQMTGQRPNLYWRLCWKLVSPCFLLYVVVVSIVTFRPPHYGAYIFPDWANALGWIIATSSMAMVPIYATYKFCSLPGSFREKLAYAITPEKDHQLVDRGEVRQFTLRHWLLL

Sodium-dependent serotonin transporter, sequence (P31652 whole entry): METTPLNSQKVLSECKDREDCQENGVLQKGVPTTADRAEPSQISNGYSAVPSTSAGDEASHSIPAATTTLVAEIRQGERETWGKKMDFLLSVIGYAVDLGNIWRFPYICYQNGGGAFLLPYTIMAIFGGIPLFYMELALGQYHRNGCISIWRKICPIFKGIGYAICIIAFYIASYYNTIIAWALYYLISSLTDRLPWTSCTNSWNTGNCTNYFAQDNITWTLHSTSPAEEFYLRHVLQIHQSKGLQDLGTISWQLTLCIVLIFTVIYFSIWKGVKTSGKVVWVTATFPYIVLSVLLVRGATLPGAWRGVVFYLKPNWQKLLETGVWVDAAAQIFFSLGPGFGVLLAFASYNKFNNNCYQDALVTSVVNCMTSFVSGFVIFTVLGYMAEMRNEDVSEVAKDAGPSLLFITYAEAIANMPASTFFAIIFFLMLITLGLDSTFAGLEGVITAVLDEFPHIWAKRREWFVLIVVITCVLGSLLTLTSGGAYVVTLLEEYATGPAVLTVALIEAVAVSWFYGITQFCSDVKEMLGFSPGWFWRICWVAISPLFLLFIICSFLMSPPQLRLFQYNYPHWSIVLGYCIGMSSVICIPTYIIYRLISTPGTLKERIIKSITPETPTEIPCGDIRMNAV

| Compound | Ratio Ki (Rattus norvegicus) | Ki [1] | Ki [2] |
| --- | --- | --- | --- |
| Clc1ccc(COC2(c3ccc(Cl)cc3)CNC2)cc1 | 1100 | 3.5 nM | 3830 nM |
| CN1CC(OCc2ccccc2)(c2ccc(Cl)cc2)C1 | 36 | 39 nM | 1410 nM |
| CN1CC(OCc2ccc(Cl)cc2)(c2ccc(Cl)c(Cl)c2)C1 | 630 | 4.8 nM | 2290 nM |
| CN1CC(OCc2ccc(Cl)cc2)(c2ccc(Cl)cc2)C1 | 490 | 7.8 nM | 2030 nM |
| CN1CC(OCc2ccc(Cl)c(Cl)c2)(c2ccc(Cl)cc2)C1 | 330 | 3 nM | 976 nM |
| CN1CC(OCc2ccc(Cl)c(Cl)c2)(c2ccc(Cl)c(Cl)c2)C1 | 340 | 1.3 nM | 436 nM |
| CN1CC(OCc2ccccc2)(c2ccc(Cl)c(Cl)c2)C1 | 27 | 23 nM | 620 nM |
| CN1CC(OCc2ccc(Cl)cc2)(c2ccccc2)C1 | 980 | 4 nM | 3910 nM |
| CN1CC(OCc2ccc(Cl)c(Cl)c2)(c2ccccc2)C1 | – | 1 nM | – |
| Clc1ccc(COC2(c3ccc(Cl)c(Cl)c3)CNC2)cc1Cl | 870 | 4.2 nM | 3670 nM |
| Clc1ccc(COC2(c3ccc(Cl)c(Cl)c3)CNC2)cc1 | 1000 | 2.9 nM | 3020 nM |
| Clc1ccc(C2(OCc3ccccc3)CNC2)cc1Cl | 6.3 | 208 nM | 1300 nM |
| Clc1ccc(COC2(c3ccccc3)CNC2)cc1Cl | 390 | 7.3 nM | 2820 nM |
| Clc1ccc(C2(OCc3ccccc3)CNC2)cc1 | 3.9 | 825 nM | 3180 nM |
| Clc1ccc(COC2(c3ccccc3)CNC2)cc1 | 1.4 | 2590 nM | 3610 nM |
| CN1CC(OCc2ccccc2)(c2ccccc2)C1 | 24 | 73 nM | 1730 nM |
| Clc1ccc(C2(OCc3ccc(Cl)c(Cl)c3)CNC2)cc1 | 470 | 8.1 nM | 3770 nM |
| c1ccc(COC2(c3ccccc3)CNC2)cc1 | 4 | 1230 nM | 4860 nM |
